# Hits are enriched below; roughly 1.6% of the tested compounds scored in any of these assays.
# S1P2 ag – activates the human S1P2 receptor. activation, % at 4.5 µM. AID 729. S1P2-expressing cell line, agonist reporter read-out. 97,000 tested, 0.46% active. O95136; in the data active means activation above about 16%
# Target sequence (O95136 whole entry, looked up): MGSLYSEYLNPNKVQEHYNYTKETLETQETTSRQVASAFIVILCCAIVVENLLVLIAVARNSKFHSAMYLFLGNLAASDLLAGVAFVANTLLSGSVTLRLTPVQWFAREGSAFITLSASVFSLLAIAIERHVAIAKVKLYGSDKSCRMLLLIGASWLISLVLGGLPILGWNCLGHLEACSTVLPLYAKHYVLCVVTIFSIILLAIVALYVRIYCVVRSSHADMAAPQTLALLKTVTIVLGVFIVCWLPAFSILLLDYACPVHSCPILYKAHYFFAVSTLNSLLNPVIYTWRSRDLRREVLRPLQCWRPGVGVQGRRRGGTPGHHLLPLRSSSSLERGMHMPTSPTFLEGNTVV
# S1P2 blocker – S1P2 (human) receptor antagonism; AID 736; 97,000 tested, 0.21% active; inhibition, % at 5 µM; O95136; cell-based S1P2 antagonist assay, inhibition at 5 uM; in the data active means inhibition above about 45%;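 further: CRE beta-lactamase reporter cells expressing human S1P2 stimulated with S1P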
# GALR2 ag – GALR2 (human) receptor agonism | O43603 | GALR2-expressing cells, agonist activation read-out | activation, % (concentration not given with the values) | 140,000 tested, 0.48% active | AID 803; in the data active means activation above about 5%, passing the limit was not always enough
# GALR2 antag – antagonists of human galanin receptor 2 (GALR2); 140,000 tested, 0.39% active; AID 828; inhibition, % at 4 µM; GALR2-expressing cells, antagonist mode; O43603; in the data active means inhibition above about 27%;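 further: cells stimulated with galanin 1-16 at roughly its EC80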
# HIV Rev-RRE inh – disrupts HIV-1 Rev binding to RRE RNA; P05866; Rev peptide-RRE RNA binding, FRET; inhibition, % at 8 µM; 97,000 tested, 0.79% active; AID 704;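 active means inhibition above the screen-wide mean plus 3 SD, cut at about 35% in these data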
# Target sequence (P05866 whole entry, looked up): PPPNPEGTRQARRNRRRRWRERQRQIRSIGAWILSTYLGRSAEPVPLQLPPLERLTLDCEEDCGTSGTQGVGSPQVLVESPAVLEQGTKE
#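 Test system: labelled RRE RNA duplex and labelled Rev peptide. Times: 5 min compound–RNA preincubation, then 15 min with peptide, 25 °C. Doses: single-dose 8 µM. Measured by: FRET, excitation 480 nm, emission 540 nm donor and 671 nm acceptor. Measure: % inhibition of FRET ratio versus controls.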
# A number is an active result; i = inactive; nt = no result shown; [ ] = remark or other dose.
SMILES,S1P2 ag,S1P2 blocker,GALR2 ag,GALR2 antag,HIV Rev-RRE inh
COCc1[nH]nc2c1C(c1ccc(OC)cc1)C(C#N)=C(N)O2 (stereo unspecified),i,i,i,i,i
Clc1ccc2nc(-c3ccncc3)cc(-c3ccccc3)c2c1,nt,nt,i,i,nt
CCCCOc1ccc(C2C(C(=O)c3ccc(C)o3)=C(O)C(=O)N2CC2CCCO2)cc1 (stereo unspecified),nt,nt,i,i,nt
CCOC(=O)N1CCN(/C=C(\C#N)c2nc3ccccc3s2)CC1,i,i,i,i,53.4
O=C(CC(C(=O)N1CCc2ccccc21)n1ccnc1)N1CCc2ccccc2C1 (stereo unspecified),i,i,i,i,60
COc1ccccc1N1CCN(C(=O)CSc2nnc3c4ccccc4nc(Cc4ccccc4)n23)CC1,nt,nt,i,i,nt
O=C(N/N=C/c1cccs1)[C@H]1C[C@@H]1c1ccccc1,nt,nt,i,i,nt
CCOC(=O)N1CCN(C(=O)c2cccc(OC)c2OC)CC1,i,i,i,i,i
O=C1OCCN1C(=O)[C@H]1[C@H](c2ccc(F)cc2)C(c2ccc(F)cc2)=NN1c1ccc(Br)cc1,nt,nt,6.7,i,nt
Cc1noc(C)c1COC(=O)[C@H](C)NS(=O)(=O)c1ccc(Cl)c(Cl)c1,i,i,14.2,i,i
COc1cccc(-c2cc(C(=O)Nc3cc(C)on3)no2)c1,i,i,6.2,i,i
Oc1cccc2ccc(Nc3ccccn3)nc12,nt,nt,i,30.4,nt
CC(C)NC(=O)c1ccc2c(c1)S(=O)(=O)c1ccccc1C2=O,18,i,i,i,i
O=C(CCSCc1cccc(Cl)c1)NCCc1ccc(Cl)cc1,nt,nt,i,i,nt
Cc1[nH]c2ccccc2c1/C=C/c1cc[n+](C)cc1,i,i,i,i,138.2[fluorescence artefact?]
O=C(Cc1ccccc1)Nc1ccccc1Oc1ccccc1,nt,nt,i,i,nt
O=C(NC1CCCCCC1)C1CCC(CNS(=O)(=O)c2ccc(Br)s2)CC1 (stereo unspecified),nt,nt,5.3,i,nt
CCSC1=N/C(=C\c2ccc(-c3ccccc3[N+](=O)[O-])o2)C(=O)S1,i,i,i,i,53.9
CC(C)(C)C(=O)Oc1ccc2cc(-c3ccc4ccccc4n3)c(=O)oc2c1,nt,nt,i,i,nt
Cc1cccc(C)c1NC(=O)CNc1ncnc2sc(C)c(C)c12,nt,nt,i,i,nt
CCCSc1nc2sc3c(c2c(=O)[nH]1)CCN(Cc1ccccc1)C3,i,i,i,i,92.4[fluorescence artefact?]
COc1ccc(C(=O)c2ccc(OC)c(OC)c2)cc1,i,i,i,i,i
CC[n+]1c(/C=C/C=C/N(C(C)=O)c2ccccc2)sc2ccccc21,i,i,i,i,129[fluorescence artefact?]
CCOC(=O)c1sc(/N=C/c2c(C)[nH]n(-c3ccccc3)c2=O)c(C#N)c1C,i,i,i,i,70
N#Cc1cc2c(nc1SCC(=O)N1CCCCC1)CCCC2,32,i,i,i,i
SMILES,S1P2 ag,S1P2 blocker,GALR2 ag,GALR2 antag,HIV Rev-RRE inh
CS(=O)c1nc(-c2ccc(Br)cc2)cc(-c2ccccc2)c1C#N (stereo unspecified),nt,nt,6.2,57,nt
COc1ccc(-c2nnn(CC(=O)N(Cc3ccccc3Cl)C(C(=O)NCC3CCCO3)c3ccco3)n2)cc1OC (stereo unspecified),i,i,i,i,i
COC(=O)C(C)(C)ONC(=O)Nc1ccc(C)cc1,nt,nt,i,i,nt
COc1ccc2nc(SCc3nc(N)nc(Nc4ccccc4)n3)[nH]c2c1,17,i,i,i,i
COc1cc(/C=N/Nc2cccc(C)c2)ccc1OC(=O)c1ccco1,nt,nt,i,i,nt
CCNC1=C(Cl)C(=O)c2ccccc2C1=O,i,i,i,i,i
CC(=O)c1ccc(Nc2c3c(c(C#N)c4nc5ccccc5n24)CCC3)cc1,nt,nt,i,i,nt
Cc1cc(/C=C2/SC(=S)N(c3cccc(C(F)(F)F)c3)C2=O)c(C)n1-c1cccnc1,i,82,i,35,44
CCCN1C(=O)/C(=C\C=C2/C=CN(CC)c3ccccc32)SC1=S,nt,nt,i,i,nt
CN(C)c1ccc(C=C2C(=O)OC(C)(C(C)(C)C)OC2=O)cc1 (stereo unspecified),i,i,i,i,63
N#CC1=C(N)OC2=C(CC/C2=C\c2ccccc2)C1c1ccccc1 (stereo unspecified),i,i,i,i,136[fluorescence artefact?]
C1=C(c2ccc(-c3ccccc3)cc2)Nc2ncnn2C1c1ccco1 (stereo unspecified),i,i,i,i,117.7[fluorescence artefact?]
O=C(COc1ccccc1)Nc1nnc(-c2ccc(Cl)s2)o1,i,i,i,i,i
CCCCOc1[nH]c2nc(-c3ccco3)n(Cc3ccco3)c(=N)c2c1C#N,i,i,i,i,55
COc1ccc(C2CC(c3ccccc3)=NN2C(=O)CN2N=NC3C(=O)N(c4cccc(F)c4)C(=O)C32)cc1 (stereo unspecified),nt,nt,i,i,nt
COc1cccc(-c2cc(C(F)(F)F)nc(N3CCC(C)CC3)n2)c1,i,i,i,i,41
CN(C)c1ccc(/C=C/C(O)=C2/C(=O)N(C)C3(C)CC2c2ccccc2O3)cc1 (stereo unspecified),i,69,i,i,121[fluorescence artefact?]
CCOC(=O)Cc1csc(N/C(=N/S(=O)(=O)c2cc(Br)ccc2OCC)c2ccccc2)n1,nt,nt,i,i,nt
Cc1ccc2cc(/C=C3\N=C(c4ccccc4)OC3=O)c(N3CCOCC3)nc2c1,i,i,i,i,39.1
Cn1c(=O)c(NCCO)c2c3c(cccc31)C(=O)c1ccccc1-2,i,i,i,i,142[fluorescence artefact?]
O=C(CCC(=O)N1CCc2ccccc21)N1CCc2ccccc21,i,i,i,i,i
CCn1nc(NC(=O)c2ccccn2)c2cc3cc(C)ccc3nc21,i,i,i,i,i
Cc1ccc([N+](=O)[O-])cc1NC(=S)NC(=O)c1cccs1,nt,nt,i,i,nt
O=C(NCc1ccoc1)c1ccc(NC(=O)c2ccccc2Cl)cc1,i,i,i,29,i
COc1ccc(-c2cc(N)n(S(=O)(=O)c3c(F)c(F)c(F)c(F)c3F)n2)cc1OC,i,i,i,28,i
SMILES,S1P2 ag,S1P2 blocker,GALR2 ag,GALR2 antag,HIV Rev-RRE inh
CCc1ccc(C(=O)COC(=O)CNC(=O)COc2ccccc2)cc1,nt,nt,i,i,nt
CC(C)c1ccc(C2C(C#N)=C(N)N3C(=C2C#N)Sc2ccccc23)cc1 (stereo unspecified),i,i,i,i,56
OC1(c2cccc(C(F)(F)F)c2)CCN(c2ncnc3c2[nH]c2ccc(F)cc23)CC1,i,48.6,i,i,i
CC(=O)N1CC=C2C(C#N)=C(N)C(C#N)(C#N)[C@H](c3ccoc3)[C@H]2C1,i,i,i,i,i
O=C(NCC1CCCO1)C1CC1(c1ccccc1)c1ccccc1 (stereo unspecified),nt,nt,i,i,nt
O=c1c(-c2nc3ccccc3s2)cccn1Cc1ccccc1,63,i,31,i,i
CC(C)(C)NC(=O)COC(=O)c1ccccc1OCC(=O)Nc1ccc(Br)cc1,nt,nt,i,i,nt

# Screens deposited in PubChem BioAssay by The Scripps Research Institute Molecular Screening Center.
